The text below walks through data of ChEMBL document CHEMBL4043303, “Development of Novel Melanocortin Receptor Agonists Based on the Cyclic Peptide Framework of Sunflower Trypsin Inhibitor-1” (J Med Chem, 2018).

Data set [1] deals with T1, Melanocortin receptor 4 (Homo sapiens, UniProt P32245). Nature of the data set: Displacement of [125I]-NDP-alpha-MSH from human MC4R LBD expressed in HEK293 cell membranes up to 100 uM incubated for 16 to 23 hrs in dark by scintillation proximity assay. (In general: Loss of bound radioactivity is the signal in a displacement assay; it reports binding, not function.)
T1 sequence (P32245 whole entry, the tested form may be a part): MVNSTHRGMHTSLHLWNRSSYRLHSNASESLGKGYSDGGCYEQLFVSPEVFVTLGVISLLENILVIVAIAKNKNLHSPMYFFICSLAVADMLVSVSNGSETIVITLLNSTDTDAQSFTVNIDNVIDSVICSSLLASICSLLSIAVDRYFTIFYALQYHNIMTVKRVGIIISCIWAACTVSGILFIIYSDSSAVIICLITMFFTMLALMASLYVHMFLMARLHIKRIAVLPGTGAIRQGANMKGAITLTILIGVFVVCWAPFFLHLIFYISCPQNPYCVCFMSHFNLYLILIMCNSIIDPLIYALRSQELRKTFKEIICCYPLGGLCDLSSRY
Data set [2] can be described thus: Solubility of the compound in water at 1 mM. Type of data set: physicochemical. The note with it: buffer, 1000 µM.
Data set [3] has as its target T2, Melanocortin receptor 5 (Homo sapiens, UniProt P33032). The experiment in a line: Displacement of [125I]-NDP-alpha-MSH from human MC5R LBD expressed in HEK293 cell membranes incubated for 16 to 23 hrs in dark by scintillation proximity assay. Details: concentration or dose not given beside the values. The conditions noted are these: concentration not given here.

In data set [4] the target is T1, Melanocortin receptor 4. Nature of the data set: Agonist activity at human MC4R expressed in high doxycyclin-treated HEK293 cell membranes assessed as increase in cAMP production after 15 mins by HTRF method. Type of data set: functional, cell-based. The procedure, abridged: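 T-REx-293 cells stably expressing doxycycline-inducible human MC1R, MC3R or MC4R; expression induced 24 h with 0.1 ng/mL (low) or 10 ng/mL (high, MC4R only) doxycycline. 1000 cells/well in HBSS, 20 mM HEPES pH 7.4, 0.1% BSA, 1 mM IBMX; stimulated at 37 °C. Time-resolved FRET cAMP read-out normalized to NDP-α-MSH maximum.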
On the technique in general: cAMP levels reflect the balance of adenylyl cyclase and phosphodiesterase activity.

The target in data set [5] is T3, Melanocyte-stimulating hormone receptor (Homo sapiens, UniProt Q01726). Nature of the data set: Displacement of [125I]-NDP-alpha-MSH from human MC1R LBD expressed in HEK293 cell membranes up to 1 uM incubated for 16 to 23 hrs in dark by scintillation proximity assay.
T3 sequence (Q01726 whole entry, looked up, the tested form may be a part): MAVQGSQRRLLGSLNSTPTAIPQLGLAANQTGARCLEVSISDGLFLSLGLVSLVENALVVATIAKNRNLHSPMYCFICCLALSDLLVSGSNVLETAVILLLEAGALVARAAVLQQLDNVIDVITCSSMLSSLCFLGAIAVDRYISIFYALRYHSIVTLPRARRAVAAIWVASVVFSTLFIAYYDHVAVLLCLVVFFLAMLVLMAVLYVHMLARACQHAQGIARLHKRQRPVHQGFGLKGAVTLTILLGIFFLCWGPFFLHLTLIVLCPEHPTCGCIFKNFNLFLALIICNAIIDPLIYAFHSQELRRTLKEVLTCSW
The target in data set [6] is T4, Melanocortin receptor 3 (Homo sapiens, UniProt P41968). Nature of the data set: Displacement of [125I]-NDP-alpha-MSH from human MC3R LBD expressed in HEK293 cell membranes incubated for 16 to 23 hrs in dark by scintillation proximity assay. On the set-up: concentration or dose not given beside the values. The note with it: concentration not given here.
T4 sequence (P41968 whole entry, the tested form may be a part): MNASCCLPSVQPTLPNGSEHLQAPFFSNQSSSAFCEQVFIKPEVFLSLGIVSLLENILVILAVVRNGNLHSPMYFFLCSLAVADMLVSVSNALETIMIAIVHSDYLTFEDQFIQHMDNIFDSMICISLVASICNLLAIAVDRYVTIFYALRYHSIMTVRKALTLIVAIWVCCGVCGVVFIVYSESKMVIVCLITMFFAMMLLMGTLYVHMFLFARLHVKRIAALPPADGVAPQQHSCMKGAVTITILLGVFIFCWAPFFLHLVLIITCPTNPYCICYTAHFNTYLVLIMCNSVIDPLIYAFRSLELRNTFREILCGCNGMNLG
The target in data set [7] is T4, Melanocortin receptor 3. The experiment in a line: Agonist activity at human MC3R expressed in low doxycyclin-treated HEK293 cell membranes assessed as increase in cAMP production up to 100 uM after 45 mins by HTRF method. Type of data set: functional, cell-based. The procedure, abridged: (§1)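 Stable T-REx-293 clones (Zeocin-selected, human receptor cDNA in pcDNA4/TO), receptor expression induced with 0.1 ng/mL doxycycline for 24 h. 1000 cells/well in HBSS with Ca2+/Mg2+, 20 mM HEPES pH 7.4, 0.1% BSA. Stimulation for 45 min at 37 °C with 1 mM IBMX. cAMP read by LANCE HTRF (665/615 nm).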

Data set [8] addresses T1, Melanocortin receptor 4. Nature of the data set: Agonist activity at human MC4R expressed in low doxycyclin-treated HEK293 cell membranes assessed as increase in cAMP production up to 100 uM after 45 mins by HTRF method. It is filed as functional, cell-based. The procedure, abridged:
as §1

Data set [9] addresses T3, Melanocyte-stimulating hormone receptor. The experiment in a line: Agonist activity at human MC1R expressed in low doxycyclin-treated HEK293 cell membranes assessed as increase in cAMP production after 45 mins by HTRF method. Type of data set: functional, cell-based.
Data set [10] shares this target. The experiment in a line: Displacement of [125I]-NDP-alpha-MSH from human MC1R LBD expressed in HEK293 cell membranes incubated for 16 to 23 hrs in dark by scintillation proximity assay. Details: concentration or dose not given beside the values. The note with it: concentration not given here.
In data set [11] the target is T4, Melanocortin receptor 3. Nature of the data set: Displacement of [125I]-NDP-alpha-MSH from human MC3R LBD expressed in HEK293 cell membranes up to 100 uM incubated for 16 to 23 hrs in dark by scintillation proximity assay.
In data set [12] the target is T1, Melanocortin receptor 4. Nature of the data set: Displacement of [125I]-NDP-alpha-MSH from human MC4R LBD expressed in HEK293 cell membranes incubated for 16 to 23 hrs in dark by scintillation proximity assay. On the set-up: concentration or dose not given beside the values. The conditions noted are these: concentration not given here.
Data set [13] addresses T1, Melanocortin receptor 4. Nature of the data set: Agonist activity at human MC4R expressed in high doxycyclin-treated HEK293 cell membranes assessed as increase in cAMP production up to 100 uM after 15 mins by HTRF method. Type of data set: functional, cell-based. The procedure, abridged: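 Stable T-REx-293 clone expressing human MC4R, induced with 10 ng/mL doxycycline for 24 h. 1000 cells/well in HBSS/20 mM HEPES pH 7.4/0.1% BSA. Stimulation for 15 min at 37 °C with 1 mM IBMX. LANCE HTRF cAMP read-out.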

Data set [14] deals with T3, Melanocyte-stimulating hormone receptor. Nature of the data set: Displacement of [125I]-NDP-alpha-MSH from human MC1R LBD expressed in HEK293 cell membranes up to 100 uM incubated for 16 to 23 hrs in dark by scintillation proximity assay.
Data set [15] shares this target. Nature of the data set: Agonist activity at human MC1R expressed in low doxycyclin-treated HEK293 cell membranes assessed as increase in cAMP production up to 100 uM after 45 mins by HTRF method. It is filed as functional, cell-based. The gist of the method:
as §1

Data set [16] concerns the target T2, Melanocortin receptor 5. Nature of the data set: Displacement of [125I]-NDP-alpha-MSH from human MC5R LBD expressed in HEK293 cell membranes up to 100 uM incubated for 16 to 23 hrs in dark by scintillation proximity assay.

The source made the active and inactive calls. The rule behind the calls is not given here.

T2 sequence (P33032 whole entry, the tested form may be a part): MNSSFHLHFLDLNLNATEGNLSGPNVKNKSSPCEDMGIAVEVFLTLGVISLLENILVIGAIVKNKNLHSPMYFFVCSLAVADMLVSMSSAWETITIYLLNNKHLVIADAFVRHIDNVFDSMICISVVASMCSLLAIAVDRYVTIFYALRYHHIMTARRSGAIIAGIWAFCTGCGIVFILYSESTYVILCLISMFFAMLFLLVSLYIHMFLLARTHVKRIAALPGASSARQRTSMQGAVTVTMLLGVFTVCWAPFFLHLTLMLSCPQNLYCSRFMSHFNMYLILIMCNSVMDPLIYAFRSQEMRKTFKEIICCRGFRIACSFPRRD

A word on the inhibition: it is the relative decrease from the control value, in per cent. Take `CC[C@H](C)[C@@H]1NC(=O)[C@@H]2CCCN2C(=O)[C@H](Cc2c[nH]c3ccccc23)NC(=O)[C@H](CCCNC(=N)N)NC(=O)[C@H](Cc2ccccc2)NC(=O)[C@H](Cc2cnc[nH]2)NC(=O)[C@H]([C@@H](C)O)NC(=O)[C@@H]2CSSC[C@H](NC1=O)C(=O)N[C@@H](Cc1ccccc1)C(=O)N1CCC[C@H]1C(=O)N[C@@H](CC(=O)O)C(=O)NCC(=O)N[C@@H](CCCNC(=N)N)C(=O)N2`: the inhibition result in [1] and in data set [5] was “inactive” each time. For the same molecule, in [2], the solubility result was “Soluble”. Also, the inhibition in data set [3] and in [6] was 100% each time. Further, the Activity in data set [4] and in data set [9] was 100% in each case. Also, the result in data set [7] and in [8] was inactive.

Take `CC[C@H](C)[C@@H]1NC(=O)[C@@H]2CCCN2C(=O)[C@H](Cc2c[nH]c3ccccc23)N(C)C(=O)[C@H](CCCNC(=N)N)N(C)C(=O)[C@@H](Cc2ccccc2)NC(=O)[C@H](Cc2cnc[nH]2)N(C)C(=O)[C@H]([C@@H](C)O)NC(=O)[C@@H]2CSSC[C@H](NC1=O)C(=O)N[C@@H](Cc1ccccc1)C(=O)N1CCC[C@H]1C(=O)N[C@@H](CC(=O)O)C(=O)NCC(=O)N[C@@H](CCCNC(=N)N)C(=O)N2`: the solubility result in data set [2] is listed as “Soluble”. For the same molecule, the inhibition in [3], in [10] and in data set [12] was 100% throughout. Also, the Activity in [4] and in data set [9] was 100% each time. For the same molecule, the inhibition entry in data set [11] is “inactive”. Also, the result in data set [7] and in data set [8] was inactive.

As to `CC[C@H](C)[C@@H]1NC(=O)[C@@H]2CCCN2C(=O)[C@@H]2CCCN2C(=O)[C@H]([C@@H](C)CC)NC(=O)[C@H](CO)NC(=O)[C@H](CCCCN)NC(=O)[C@H]([C@@H](C)O)NC(=O)[C@@H]2CSSC[C@H](NC1=O)C(=O)N[C@@H](Cc1ccccc1)C(=O)N1CCC[C@H]1C(=O)N[C@@H](CC(=O)O)C(=O)NCC(=O)N[C@@H](CCCNC(=N)N)C(=O)N2`, the outcome in data set [13], in data set [15], in data set [7] and in data set [8] was inactive. Besides, the inhibition entry in data set [14], in [1], in data set [16] and in data set [11] was “inactive” each time. Also, the solubility result in data set [2] is on record as “Soluble”.
